# Screening results (PubChem BioAssay)
# Shown are actives, neighbours in structure and some others; about 1.5% of the full set was active somewhere.
# CendR NRP1 mod: NRP-1/CendR interaction modulation. AID 602438. hit rate 0.85% among 360,000. O14786. inhibition, % at 25 µM. FAM-RPARPAR peptide binding to NRP-1, fluorescence polarization;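 active = inhibition or corrected inhibition above about 18%, plus a signal ratio from 0.5 to 1.5, limit read from the data, passing the limit was not always enough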
# FID counter: fluorescent intercalator displacement, NS3 helicase counter-screen; DNA fluorescent intercalator displacement, fluorescence; inhibition, % at 7.9 µM; hit rate 0.17% among 290,000; in the data active = inhibition above about 37%;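 note: 0% = vehicle and 100% = reference compound; higher means more ethidium bromide displaced from hairpin DNA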
# core dimer inh: blocks dimerization of HCV core protein; inhibition, % at 5 µM; AID 1899; hit rate 0.33% among 300,000; TR-FRET GST/Flag-core106 dimerization, 1536-well;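 active = inhibition above the mean of all tested compounds plus 3 SD, set per screening campaign, cut at about 45% in these data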
#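 System: GST/Flag-tagged HCV core106 proteins. Incubation: compound-protein-antibody incubation 4 h at 22.5 °C. Technique: HTRF with 340 nm excitation, 617/671 nm emission. Medium: KF-containing HEPES buffer, pH 7.45, DTT, CHAPS, BSA. Read-out: inhibition (%) from 671 over 617 nm ratio. Also added: Eu(K)-anti-GST 90 ng/mL plus XL665-anti-Flag 1 µg/mL.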
# MEX-5 binding: C. elegans MEX-5 TCR-2 RNA binding activity; Q9XUB2; AID 1832; hit rate 0.38% among 300,000; MEX-5/FITC-TCR2 RNA binding, fluorescence polarization; hits give low values; activity score (negative = inhibition of binding), % at 10 µM;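 active = inhibition past about -25% in most replicates, and total fluorescence under double the plate's negative control median, limit read from the data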;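 note: 0% = DMSO and -100% = 5 µM competing unlabeled TCR2 RNA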
# * = called active by the depositor; nt = not tested or not shown.
SMILES,CendR NRP1 mod,FID counter,core dimer inh,MEX-5 binding
Cc1ccc(NC(=O)COC(=O)CCc2c[nH]c3ccccc23)c(C)c1,9,nt,nt,nt
CCOC(=O)C(NC(C)=O)C(=O)Nc1ccc(C(C)(C)C)cc1 (stereo unspecified),2,-10,1,1
CCCCCCN1C[C@@H](n2cc(C3CC3)nn2)[C@H](O)C[C@@H]1c1ccc(OC)cc1,3,nt,nt,nt
COC(=O)[C@@]12C[C@@H](CC(=O)NCC3CCCCC3)C(=O)N(Cc3ccc4c(c3)OCO4)C1=CCC(C)(C)C2,5,nt,nt,nt
CC(C)CCNC(=O)c1cc(-c2ccco2)nc2ccccc12,-2,-15,-2,-2
O=C(NC1CCCCC1)C(c1cccs1)N(C(=O)c1ccccn1)c1ccccc1 (stereo unspecified),5,-19,5,2
O=C(COC(=O)C1=COCCO1)Nc1ccccc1,3,-3,3,0
COc1cc2oc(=O)ccc2cc1[C@@H](O)[C@@H]1OC(C)(C)OC1(C)C,27*,nt,nt,nt
O=C1c2cccc3cccc(c23)C(=O)C1(O)O,54*,nt,-33,-59*
CCC(CC)N1CCN(CC2CC=CCC2)CC1 (stereo unspecified),23*,2,-1,-2
COC(=O)[C@@H]1C[C@@]2(O)[C@H](O)[C@H](O)[C@H](O)C[C@H]2N1Cc1ccc(C(F)(F)F)cc1,27*,nt,0,-3
C#CCOCCOCCOCCNc1nc(N2CCN(C(=O)[C@H](CCCCN)n3cc(C(N)CC(C)C)nn3)CC2)nc(N2CCN(C(=O)[C@H](CCC(=O)O)n3cc(C(N)[C@H](C)CC)nn3)CC2)n1 (stereo partly specified),11,30,-7,0
CC(C)(O)[C@@H]1CC(=O)[C@]2(C)[C@H](CC[C@@]3(C)[C@H](c4ccoc4)OC(=O)[C@H]4O[C@]432)[C@@]1(C)/C=C\C(=O)O,26*,nt,nt,nt
CCc1ccc2nc(N(CCCN(C)C)C(=O)c3ccc(C(=O)c4ccccc4)cc3)sc2c1,11,38*,0,1
COc1ccc2cc1Oc1ccc(cc1)CC1c3c(cc(OC)c4c3Oc3cc5c(cc3O4)CCNC5C2)CCN1C (stereo unspecified),3,81*,-1,4
CCN(CC)C(=O)CSc1nnc2nnc3cc(Cl)ccc3n12,11,-1,-2,-32*
CC(Sc1nnnn1C1CC1)C(=O)N1c2ccccc2NC(=O)C1(C)C (stereo unspecified),26*,nt,nt,nt
O=C(CSc1nc2ccccc2c(=O)n1-c1ccc(F)cc1F)Nc1ccc2c(c1)CCC2,22*,-5,25,1
COc1ccc(OCCNC(=O)Nc2cc(F)c(F)cc2Cl)cc1,6,-3,-3,3
CCc1cc[n+](-c2nc([O-])sc2C=O)cc1,19,3,1,-50*
O=C(NNc1ncnc2c1cnn2-c1ccc(F)cc1)c1ccco1,29*,-10,-2,-21
CCN(CC)c1ccc(C=N/C(C#N)=C(\N)C#N)cc1,-83,0,-19,-109*
COc1cccc(=O)c2c(C)oc(C)c12,0,-4,0,-71*
O=C(NNC(=O)c1ccc2ccccc2c1O)c1ccccc1Cl,-4,3,-23,-56*
COc1ccccc1/C=N/NC(=O)c1cccc(NC(=O)c2ccccc2Cl)c1,12,-16,9,-2
SMILES,CendR NRP1 mod,FID counter,core dimer inh,MEX-5 binding
Cc1nc(SCC(=O)NCc2ccco2)c2c(C)c(C)sc2n1,1,-10,8,nt
Nc1cc(=O)n(Cc2ccccc2)c(=O)n1-c1ccc(Cl)cc1,36*,-3,3,0
Cc1cc(O)cc2c1C(=O)/C(=C/c1ccco1)O2,-72,4,-2,-42*
C#CCOCCOCCOCCNc1nc(N2CCN(C(=O)[C@H]([C@@H](C)CC)n3cc([C@@H](N)CO)nn3)CC2)nc(N2CCN(C(=O)[C@H]([C@@H](C)CC)n3cc([C@@H](N)CO)nn3)CC2)n1,nt,nt,nt,-5
COc1ccc(NC(=O)CSc2ccc3nnc(CCNC(=O)c4ccccc4)n3n2)cc1,9,-28,-12,-4
O=C(COC(=O)c1cccc(OC(F)F)c1)Nc1cc(S(=O)(=O)N2CCCC2)ccc1Cl,17,nt,nt,nt
Cc1ccc(C(=O)N/C(=C\c2sccc2C)C(=O)NCc2ccco2)cc1,39*,-7,2,1
Cc1cccn2c(=O)c(C(=O)NC3CCCCC3C)c(O)nc12 (stereo unspecified),44*,nt,-1,2
COc1ccc(NC(=O)C(c2ccccc2F)n2c(=O)c(-c3cc4ccccc4[nH]3)nc3ccccc32)cc1 (stereo unspecified),-3,nt,nt,nt
Cc1cccc(COCC(CC(C)C)N2CCN(C(=O)c3ccc(C(F)(F)F)cc3)CCC2=O)c1 (stereo unspecified),-1,-42,11,-1
COc1cccc(OCCNC(=O)Nc2cc(F)c(F)cc2Cl)c1,25*,-2,-4,1
O=c1[nH]c(=O)n(Cc2ccccc2)c2nc(-c3ccc(Oc4ccc(F)cc4)c([N+](=O)[O-])c3)n(CCO)c12,26*,-23,9,2
CC(=O)C1=C(c2ccccc2)N(C(C)=O)n2c(C)nnc2S1,-20,-8,-62,-45*
